According to ChEMBL document CHEMBL1150649, “Neoclerodane and labdane diterpenoids from Plectranthus ornatus” (2002):
≈ marks a conversion by molar mass, not a printed value. Calls of active or inactive are those of the source. The calls are words filed in the database; no cut-off is given here.

Experiments:
Staphylococcus aureus [1] = experiment: Antimicrobial activities against Staphylococcus aureus ATCC 25923 by […]; assay type: functional, organism-based
Pichia kudriavzevii = experiment: Antimicrobial activities against Candida krusei by broth microdilution method; assay type: functional
Method in brief: (§1)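 Test compounds were dissolved in DMSO and serially diluted in Mueller-Hinton broth over 250 to 3.9 µg/mL. Broth microdilution followed NCCLS guidelines. MIC was the lowest concentration showing no microbial growth compared with a compound-free control.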

Candida tropicalis = experiment: Antimicrobial activities against Candida tropicalis by broth microdilution method; assay type: functional; method in brief: as §1
Pseudomonas aeruginosa = experiment: Antimicrobial activities against Pseudomonas aeruginosa ATCC 27853 by broth microdilution method; assay type: functional; method in brief: as §1
Staphylococcus aureus [2] = experiment: Antimicrobial activities against Staphylococcus aureus ATCC 25923 by broth microdilution method; assay type: functional; method in brief: as §1
Nakaseomyces glabratus = experiment: Antimicrobial activities against Candida glabrata by broth microdilution method; assay type: functional; method in brief: as §1
[3] = system: Meyerozyma guilliermondii; experiment: Antimicrobial activities against Candida guilliermondii by broth microdilution method; assay type: functional; method in brief: as §1
Candida albicans = experiment: Antimicrobial activities against Candida albicans CIP 3153A by broth microdilution method; assay type: functional; method in brief: as §1
Escherichia coli = experiment: Antimicrobial activities against Escherichia coli ATCC 25922 by broth microdilution method; assay type: functional; method in brief: as §1

SMILES | Activity (Staphylococcus aureus [1]) | MIC (Pichia kudriavzevii) [µg/mL] | MIC (Candida tropicalis) [µg/mL] | MIC (Pseudomonas aeruginosa) [µg/mL] | MIC (Staphylococcus aureus [2]) [µg/mL] | MIC (Nakaseomyces glabratus) [µg/mL] | MIC [3] [µg/mL] | MIC (Candida albicans) [µg/mL] | MIC (Escherichia coli) [µg/mL]
C=C[C@@]1(C)CC(=O)[C@@H]2[C@@]3(C)[C@@H](O)CCC(C)(C)[C@@H]3[C@H](OC(C)=O)C[C@@]2(C)O1 (relative stereo) | Active |  |  |  |  |  |  |  | 
C=C[C@@]1(C)CC(=O)[C@@H]2[C@@]3(C)[C@@H](OC(C)=O)CCC(C)(C)[C@@H]3[C@H](OC(C)=O)C[C@@]2(C)O1 (relative stereo) [PLECTRORNATIN C] |  | 62.5 (≈ 149 µM) | 62.5 (≈ 149 µM) | ≥ 125 | ≥ 125 | 62.5 (≈ 149 µM) | 62.5 (≈ 149 µM) | 62.5 (≈ 149 µM) | ≥ 125
COC(=O)/C=C(\C)C[C@@H](OC(C)=O)[C@@]1(C)[C@H](C)CC[C@@]2(C)C(C)=CC(=O)C[C@H]12 [PLECTRORNATIN A] |  | 62.5 (≈ 160 µM) | 62.5 (≈ 160 µM) | ≥ 125 | ≥ 125 | 62.5 (≈ 160 µM) | 62.5 (≈ 160 µM) | 62.5 (≈ 160 µM) | ≥ 125
